For test [1], the target named is T1, recombinant human Nln (Homo sapiens, UniProt Q9BYT8). The following applies: read-out: Ki (published value); inhibition of Nln; cited from earlier work.
A further test deals with rNln E475A (Rattus norvegicus, UniProt P42676, E498A). It is filed as binding. The gist of the method:
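Rat Nln (Met37–Ser704, E475A) with a C-terminal 6xHis tag, expressed in E. coli BL21(DE3) and purified by Ni-affinity and SEC. FAM-labelled Dyn A peptides (FAM replacing Tyr1; 18 nM final) were mixed with 0–50 µM Nln in aCSF (0.2 µM ZnSO4, pH 7.2) plus 0.01% Triton X-100. Polarization was read at 25 °C (ex 485/em 535 nm). ΔmP versus no-Nln was fitted to one-site binding with ligand depletion for KD.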

In test [2] the target is T1, recombinant human Nln. Put plainly: Competition of Dyn A peptides with quenched fluorogenic Nln substrate. It counts as biochemical. The gist of the method:
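N-terminally 6xHis-tagged human Nln (Ser38–Pro704) was incubated in aCSF at 37 °C with 15 µM quenched substrate Mca-Pro-Leu-Gly-Pro-D-Lys(DNP)-OH, ± Dyn A peptide at 0.1–100 µM. Fluorescence was recorded continuously for 20 min under initial-velocity conditions (<10% substrate consumed). V0 was expressed as % of the no-peptide control and fitted to three-parameter log(inhibitor)–response to give IC50. Ki was calculated by Cheng–Prusoff (Km 8 µM). n=4, duplicates.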

Where two headings read alike, the source gives them in different places. Ends that are not written are not given here. Peptide text beside a SMILES is read from it. * marks the point of attachment. 5FAM = O=C1OC2(c3ccc(O)cc3Oc3cc(O)ccc32)c2ccc(C(=O)*)cc21

T1 sequence (Q9BYT8 38-704): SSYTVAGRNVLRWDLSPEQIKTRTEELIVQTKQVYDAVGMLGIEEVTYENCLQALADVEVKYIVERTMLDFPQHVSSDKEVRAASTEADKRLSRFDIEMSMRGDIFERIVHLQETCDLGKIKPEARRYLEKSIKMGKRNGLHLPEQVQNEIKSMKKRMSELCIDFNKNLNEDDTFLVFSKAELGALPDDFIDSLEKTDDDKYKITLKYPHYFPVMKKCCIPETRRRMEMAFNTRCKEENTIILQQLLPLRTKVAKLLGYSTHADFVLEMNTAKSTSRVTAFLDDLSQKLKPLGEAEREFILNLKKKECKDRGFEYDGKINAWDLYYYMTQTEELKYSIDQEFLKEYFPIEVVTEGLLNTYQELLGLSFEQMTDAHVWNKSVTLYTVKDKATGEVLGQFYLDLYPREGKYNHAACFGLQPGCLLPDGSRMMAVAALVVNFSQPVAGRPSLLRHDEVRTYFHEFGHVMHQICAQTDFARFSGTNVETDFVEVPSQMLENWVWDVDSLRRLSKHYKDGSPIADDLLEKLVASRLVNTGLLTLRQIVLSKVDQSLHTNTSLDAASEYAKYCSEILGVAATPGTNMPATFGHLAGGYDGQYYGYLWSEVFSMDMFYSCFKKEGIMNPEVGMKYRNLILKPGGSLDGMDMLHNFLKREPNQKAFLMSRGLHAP
Chain of rNln E475A (P42676 37-704 E498A): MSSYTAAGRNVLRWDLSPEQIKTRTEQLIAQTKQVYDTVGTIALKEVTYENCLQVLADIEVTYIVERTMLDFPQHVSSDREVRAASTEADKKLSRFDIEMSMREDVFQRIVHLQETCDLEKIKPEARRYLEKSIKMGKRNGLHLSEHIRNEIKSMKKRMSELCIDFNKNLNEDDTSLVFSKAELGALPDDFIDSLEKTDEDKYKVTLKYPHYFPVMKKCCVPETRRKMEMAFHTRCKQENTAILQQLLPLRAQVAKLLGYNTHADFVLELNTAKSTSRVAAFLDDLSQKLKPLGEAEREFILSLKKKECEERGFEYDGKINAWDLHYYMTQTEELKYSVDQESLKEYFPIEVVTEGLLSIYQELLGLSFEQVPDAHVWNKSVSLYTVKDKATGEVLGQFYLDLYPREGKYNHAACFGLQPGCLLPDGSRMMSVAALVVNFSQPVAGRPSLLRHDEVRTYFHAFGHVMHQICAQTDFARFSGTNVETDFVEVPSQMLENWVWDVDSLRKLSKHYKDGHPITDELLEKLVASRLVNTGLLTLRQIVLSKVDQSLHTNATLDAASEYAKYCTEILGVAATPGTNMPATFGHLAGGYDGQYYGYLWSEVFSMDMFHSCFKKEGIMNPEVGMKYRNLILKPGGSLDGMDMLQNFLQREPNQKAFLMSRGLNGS

On to `CC[C@H](C)[C@H](NC(=O)[C@H](CCCNC(=N)N)NC(=O)[C@H](CCCNC(=N)N)NC(=O)[C@H](CC(C)C)NC(=O)[C@H](Cc1ccccc1)NC(=O)CNC(=O)CNC(=O)[C@@H](N)Cc1ccc(O)cc1)C(=O)N[C@@H](CCCNC(=N)N)C(=O)N1CCC[C@H]1C(=O)N[C@@H](CCCCN)C(=O)N[C@@H](CC(C)C)C(=O)N[C@@H](CCCCN)C(=O)O` [Dyn A (1–13)], for which, on recombinant human Nln [1], the Ki is 1.19 µM.

As for `CC[C@H](C)[C@H](NC(=O)[C@H](CCCNC(=N)N)NC(=O)[C@H](CCCNC(=N)N)NC(=O)[C@H](CC(C)C)NC(=O)[C@H](Cc1ccccc1)NC(=O)CNC(=O)CNC(=O)c1ccc2c(c1)C(=O)OC21c2ccc(O)cc2Oc2cc(O)ccc21)C(=O)N[C@@H](CCCNC(=N)N)C(=O)N1CCC[C@H]1C(=O)N[C@@H](CCCCN)C(=O)N[C@@H](CC(C)C)C(=O)N[C@@H](CCCCN)C(=O)N[C@@H](Cc1c[nH]c2ccccc12)C(=O)N[C@@H](CC(=O)O)C(=O)N[C@@H](CC(N)=O)C(=O)N[C@@H](CCC(N)=O)C(=O)O` [FAM-^2GGFLRRIRPKLKWDNQ^17], at rNln E475A, the Kd is 3.26 µM.

YGGFLRRIR [Dyn A (1–9)]: the Ki at recombinant human Nln [2] was ~6 µM.

Turning to `CC[C@H](C)[C@H](NC(=O)[C@H](CCCNC(=N)N)NC(=O)[C@H](CCCNC(=N)N)NC(=O)[C@H](CC(C)C)NC(=O)[C@H](Cc1ccccc1)NC(=O)CNC(=O)CNC(=O)c1ccc2c(c1)C(=O)OC21c2ccc(O)cc2Oc2cc(O)ccc21)C(=O)N[C@@H](CCCNC(=N)N)C(=O)N1CCC[C@H]1C(=O)N[C@@H](CCCCN)C(=O)N[C@@H](CC(C)C)C(=O)N[C@@H](CCCCN)C(=O)O` [FAM-^2GGFLRRIRPKLK^13], binding at rNln E475A was characterised by a dissociation constant (Kd) of 4.69 µM.

`CC[C@H](C)[C@H](NC(=O)[C@H](CCCNC(=N)N)NC(=O)[C@H](CCCNC(=N)N)NC(=O)[C@H](CC(C)C)NC(=O)[C@H](Cc1ccccc1)NC(=O)CNC(=O)CNC(=O)c1ccc2c(c1)C(=O)OC21c2ccc(O)cc2Oc2cc(O)ccc21)C(=O)N[C@@H](CCCNC(=N)N)C(=O)N1CCC[C@H]1C(=O)O` [FAM-^2GGFLRRIRP^10] (5FAM-GGFLRRIRP-OH) gave a dissociation constant (Kd) on rNln E475A of 8.46 µM.

For the compound `CC[C@H](C)[C@H](NC(=O)[C@H](CCCNC(=N)N)NC(=O)[C@H](CCCNC(=N)N)NC(=O)[C@H](CC(C)C)NC(=O)[C@H](Cc1ccccc1)NC(=O)CNC(=O)CNC(=O)[C@@H](N)Cc1ccc(O)cc1)C(=O)N[C@@H](CCCNC(=N)N)C(=O)N1CCC[C@H]1C(=O)N[C@@H](CCCCN)C(=O)N[C@@H](CC(C)C)C(=O)N[C@@H](CCCCN)C(=O)N[C@@H](Cc1c[nH]c2ccccc12)C(=O)N[C@@H](CC(=O)O)C(=O)N[C@@H](CC(N)=O)C(=O)N[C@@H](CCC(N)=O)C(=O)O` [Dyn A (1–17)], the inhibition constant Ki on recombinant human Nln [2] was ~6 µM.

For orientation: Ki means a measure of affinity in units of concentration, obtained from inhibition or displacement. As usually defined, the Kd is the concentration at which binding is half-saturated.

The values above are taken from PMC11310207 (Scientific Reports, 2024).
